{
  "source": "paper PMC7931638",
  "about": "(Xenobiotica; the fate of foreign compounds in biological …, 2020)",
  "key": {"[1]": {"assay": "in vivo", "settings": "male, B6C3F1/N, mouse; for half-life: Free Elimination half-life"}, "[2]": {"settings": "male rats, ref Waidyanatha et al., cited from earlier work"}, "[3]": {"assay": "Stability in dosed-feed formulations", "assay_type": "physicochemical", "settings": "up to 42 d, RE ≤ ± 10% of day 0 value"}, "[4]": {"assay_type": "in vivo, mouse", "settings": "male mice; for group mean daily body weight gain: 7 d; for average daily feed consumption: 7 d exposure; for survival: all exposure groups, 7 d via feed"}, "[5]": {"assay": "in vivo", "settings": "male; for half-life: po, Free Elimination half-life"}, "[6]": {"assay_type": "in vivo, rat", "settings": "male rats, dose-normalized", "outline": "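Male rats (272–308 g, 8–9 weeks), singly caged, received dosed feed ad libitum at 338, 1125 or 3750 ppm for 7 days. Control feed followed, with plasma sampled up to 24 h. Free and deconjugated total test compound were measured by LC-MS/MS. Cmax and AUC came from an extravascular model and were normalized to the daily dose (food consumption, concentration, body weight). Gavage values were taken from earlier single-dose work.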"}, "[7]": {"assay_type": "in vivo, rat", "settings": "male rats; for group mean daily body weight gain: 7 d; for average daily feed consumption: 7 d exposure; for survival: all exposure groups, 7 d via feed"}, "[8]": {"settings": "Hsd:Sprague Dawley SD (rat), B6C3F1/N (mouse)"}, "[9]": {"settings": "gavage 34 mg/kg vs feed 23.4 mg/kg"}, "[10]": {"settings": "gavage 110 mg/kg vs feed 70.5 mg/kg"}, "[11]": {"settings": "gavage 340 mg/kg vs feed 193 mg/kg"}},
  "note": "Like-named read-outs stand apart in the source and are kept apart here.",
  "data": [
    {"smiles": "Oc1ccc(C(c2ccc(O)cc2)(C(F)(F)F)C(F)(F)F)cc1", "note": "[BPAF, 2,2-bis(4-hydroxyphenyl)perfluoropropane]", "values": [
      {"measurement": "Total plasma elimination half-lives, range over exposure concentrations", "setting": "[1]", "value": "3.49 to 4.18", "unit": "h"},
      {"measurement": "half-life", "setting": "[1]; po", "value": 6.66, "unit": "h"},
      {"measurement": "Gavage AUC/D", "setting": "[2]; single gavage 34 mg/kg, 2019", "value": "11.7 (h*ng/mL)/(mg/kg)"},
      {"measurement": "Gavage Cmax/D", "setting": "[2]; single gavage 34 mg/kg, 2019", "value": "1.79 (ng/mL)/(mg/kg)"},
      {"measurement": "Gavage AUC/D", "setting": "[2]; single gavage 110 mg/kg, 2019", "value": "11.2 (h*ng/mL)/(mg/kg)"},
      {"measurement": "Gavage Cmax/D", "setting": "[2]; single gavage 110 mg/kg, 2019", "value": "1.29 (ng/mL)/(mg/kg)"},
      {"measurement": "Gavage AUC/D", "setting": "[2]; single gavage 340 mg/kg, 2019", "value": "14.2 (h*ng/mL)/(mg/kg)"},
      {"measurement": "Gavage Cmax/D", "setting": "[2]; single gavage 340 mg/kg, 2019", "value": "1.62 (ng/mL)/(mg/kg)"},
      {"measurement": "stability in feed formulations stored at refrigerated temperature", "setting": "[3]", "value": "confirmed"},
      {"measurement": "group mean daily body weight gain", "setting": "[4]; 338 ppm via feed", "value": "0.3 ± 0.5", "unit": "g"},
      {"measurement": "average daily feed consumption", "setting": "[4]; 338 ppm", "value": "207 ± 68", "unit": "g/kg bw/d"},
      {"measurement": "group mean daily body weight gain", "setting": "[4]; 1125 ppm via feed", "value": "0.1 ± 0.6", "unit": "g"},
      {"measurement": "average daily feed consumption", "setting": "[4]; 1125 ppm", "value": "211 ± 68", "unit": "g/kg bw/d"},
      {"measurement": "group mean daily body weight gain", "setting": "[4]; 3750 ppm via feed", "value": "0.1 ± 0.7", "unit": "g"},
      {"measurement": "feed consumption, fold higher than pre-study control food consumption", "setting": "[4]; 3750 ppm, probably due to high spillage rate", "value": 1.7, "unit": "fold"},
      {"measurement": "survival", "setting": "[4]", "value": "All animals survived until the end of the study"},
      {"measurement": "Total plasma elimination half-lives, fold longer in rats compared to mice", "setting": "[5]; [8]", "value": "2-3 fold"},
      {"measurement": "Total Elimination half-life", "setting": "[5]; Hsd:Sprague Dawley SD, rat", "value": 13.3, "unit": "h"},
      {"measurement": "half-life", "setting": "[5]; Hsd:Sprague Dawley SD, rat", "value": 7.1, "unit": "h"},
      {"measurement": "Ratio (Gavage/Feed) AUC", "setting": "[6]; [9]", "value": 2.3},
      {"measurement": "Ratio (Gavage/Feed) Cmax", "setting": "[6]; [9]", "value": 3.9},
      {"measurement": "Ratio (Gavage/Feed) AUC", "setting": "[6]; [10]", "value": 1.6},
      {"measurement": "Ratio (Gavage/Feed) Cmax", "setting": "[6]; [10]", "value": 2.2},
      {"measurement": "Ratio (Gavage/Feed) AUC", "setting": "[6]; [11]", "value": 3.7},
      {"measurement": "Ratio (Gavage/Feed) Cmax", "setting": "[6]; [11]", "value": 4.9},
      {"measurement": "group mean daily body weight gain", "setting": "[7]; 338 ppm via feed", "value": "3.38 ± 3.37", "unit": "g"},
      {"measurement": "average daily feed consumption", "setting": "[7]; 338 ppm", "value": "69.2 ± 5.8", "unit": "g/kg bw/d"},
      {"measurement": "group mean daily body weight gain", "setting": "[7]; 1125 ppm via feed", "value": "2.12 ± 3.68", "unit": "g"},
      {"measurement": "average daily feed consumption", "setting": "[7]; 1125 ppm", "value": "61.0 ± 11.7", "unit": "g/kg bw/d"},
      {"measurement": "group mean daily body weight gain", "setting": "[7]; 3750 ppm via feed", "value": "−0.4 ± 2.3"},
      {"measurement": "average daily feed consumption", "setting": "[7]; 3750 ppm", "value": "51.5 ± 20.5", "unit": "g/kg bw/d"},
      {"measurement": "survival", "setting": "[7]", "value": "All animals survived until the end of the study"}
    ]},
    {"smiles": "O=S(=O)(c1ccc(O)cc1)c1ccc(O)cc1", "note": "[BPS, 4,4’-sulfonyldiphenol]", "values": [
      {"measurement": "Total plasma elimination half-lives, range over exposure concentrations", "setting": "[1]", "value": "6.11 to 7.89", "unit": "h"},
      {"measurement": "Free Elimination half-life", "setting": "[1]; po", "value": 6.82, "unit": "h"},
      {"measurement": "half-life", "setting": "[1]; po", "value": 6.11, "unit": "h"},
      {"measurement": "Gavage Cmax/D", "setting": "[2]; single gavage 34 mg/kg, 2020", "value": "9.2 (ng/mL)/(mg/kg)"},
      {"measurement": "Gavage Cmax/D", "setting": "[2]; single gavage 340 mg/kg, 2020", "value": "9.5 (ng/mL)/(mg/kg)"},
      {"measurement": "stability in feed formulations stored at refrigerated temperature", "setting": "[3]", "value": "confirmed"},
      {"measurement": "group mean daily body weight gain", "setting": "[4]; 338 ppm via feed", "value": "0.1 ± 0.4", "unit": "g"},
      {"measurement": "average daily feed consumption", "setting": "[4]; 338 ppm", "value": "389 ± 85", "unit": "g/kg bw/d"},
      {"measurement": "group mean daily body weight gain", "setting": "[4]; 1125 ppm via feed", "value": "0.1 ± 0.3", "unit": "g"},
      {"measurement": "average daily feed consumption", "setting": "[4]; 1125 ppm", "value": "381 ± 61", "unit": "g/kg bw/d"},
      {"measurement": "group mean daily body weight gain", "setting": "[4]; 3375 ppm via feed", "value": "0.1 ± 0.3", "unit": "g"},
      {"measurement": "average daily feed consumption", "setting": "[4]; 3375 ppm", "value": "348 ± 131", "unit": "g/kg bw/d"},
      {"measurement": "survival", "setting": "[4]", "value": "All animals survived until the end of the study"},
      {"measurement": "Free and total Cmax, difference between rats and mice", "setting": "[5]; [8]", "value": "≤ 2", "unit": "fold"},
      {"measurement": "Free and total plasma elimination half-lives, difference between rats and mice", "setting": "[5]; [8]", "value": "≤ 2", "unit": "fold"},
      {"measurement": "half-life", "setting": "[5]; Hsd:Sprague Dawley SD, rat", "value": 4.82, "unit": "h"},
      {"measurement": "group mean daily body weight gain", "setting": "[7]; 338 ppm via feed", "value": "3.7 ± 4.4", "unit": "g"},
      {"measurement": "average daily feed consumption", "setting": "[7]; 338 ppm", "value": "68 ± 2.5", "unit": "g/kg bw/d"},
      {"measurement": "group mean daily body weight gain", "setting": "[7]; 1125 ppm via feed", "value": "3.7 ± 2.7", "unit": "g"},
      {"measurement": "average daily feed consumption", "setting": "[7]; 1125 ppm", "value": "68 ± 3.5", "unit": "g/kg bw/d"},
      {"measurement": "group mean daily body weight gain", "setting": "[7]; 3375 ppm via feed", "value": "2.6 ± 5.9", "unit": "g"},
      {"measurement": "average daily feed consumption", "setting": "[7]; 3375 ppm", "value": "62 ± 5.1", "unit": "g/kg bw/d"},
      {"measurement": "survival", "setting": "[7]", "value": "All animals survived until the end of the study"}
    ]}
  ]
}
